Key:
Plasmodium falciparum [1] = assay: Antiplasmodial activity against chloroquine-sensitive Plasmodium falciparum D6 infected human erythrocytes as [3H]hypoxanthine uptake after 24 hrs; assay type: functional, organism-based
Summary of the method: (§1)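 P. falciparum (D6, W2) cultured in type A+ human erythrocytes, RPMI-1640 with NaHCO3, HEPES and 10% heat-inactivated human plasma, 37 °C under 5% O2/5% CO2/90% N2. Infected red cells at 0.5-1.0% parasitemia, 1.0% hematocrit exposed to compound, duplicate seven-point series, 24 h; then 0.5 μCi [3H]hypoxanthine per well for 18 h more. Filter harvest, scintillation counting; IC50 by nonlinear regression versus zero-drug controls.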

[2] = Selectivity index, ratio of ED50 for human KB cells to IC50 for chloroquine-resistant Plasmodium falciparum W2; assay type: functional
[3] = Selectivity index, ratio of ED50 for human KB cells to IC50 for […] Plasmodium falciparum D6; assay type: functional
Plasmodium falciparum [4] = assay: Antiplasmodial activity against chloroquine-resistant Plasmodium falciparum W2 infected human erythrocytes as [3H]hypoxanthine uptake after 24 hrs; assay type: functional, organism-based; summary of the method: as §1
KB = assay: Cytotoxicity against human KB cells after 72 hrs by SRB assay; assay type: functional; conditions: read-out: ED50 (the source's name)
Summary of the method: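 KB-3 cells grown in DMEM with 10% FBS at 37 °C and 5% CO₂ to 60–70% confluence, then used 1 day after a medium change. Samples were dissolved in DMSO and serially diluted in 10% aqueous DMSO. 5×10⁴ cells were exposed for 72 h at 37 °C, then TCA-fixed, stained with 0.4% SRB and read at 515 nm. Zero-day control was subtracted and values expressed relative to solvent control; ED50 by nonlinear regression.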

## COc1cc2c3c4c1Oc1cc5c(cc1O4)[C@H](Cc1ccc(O)c(c1)Oc1ccc(cc1)C[C@@H]3NCC2)N(C)CC5
Plasmodium falciparum [1]
  IC50: 48 nM
[2]
  Selectivity Index: 14
[3]
  Selectivity Index: 79
Plasmodium falciparum [4]
  IC50: 281 nM
KB
  EC50: 3800 nM

## CN1CCc2cc3c4cc2[C@@H]1Cc1ccc(O)c(c1)Oc1ccc(cc1)C[C@H]1c2c(cc(O)c(c2O4)O3)CCN1C
Plasmodium falciparum [1]
  IC50: 90 nM
[2]
  Selectivity Index: 19
[3]
  Selectivity Index: 55
Plasmodium falciparum [4]
  IC50: 259 nM
KB
  EC50: 4900 nM

## COc1cc2c3c(c1O)Oc1cc4c(cc1O)CCN(C)[C@H]4Cc1ccc(O)c(c1)Oc1ccc(cc1)C[C@@H]2NCC3
Plasmodium falciparum [1]
  IC50: 883 nM
[2]
  Selectivity Index: 11
[3]
  Selectivity Index: 20
Plasmodium falciparum [4]
  IC50: 1590 nM
KB
  EC50: 17800 nM

## COc1ccc2cc1Oc1cc3c(cc1OC)CCN[C@@H]3Cc1ccc(cc1)Oc1c3c(cc4c1[C@@H](C2)N(C)CC4)OCO3
Plasmodium falciparum [1]
  IC50: 530 nM
[2]
  Selectivity Index: 21.2
[3]
  Selectivity Index: 27.1
Plasmodium falciparum [4]
  IC50: 676 nM
KB
  EC50: 14400 nM

## COc1ccc2cc1Oc1ccc(cc1)C[C@H]1c3cc(c(OC)cc3CCN1C)Oc1c(O)c(OC)cc3c1[C@@H](C2)NCC3
Plasmodium falciparum [1]
  IC50: 115 nM
[2]
  Selectivity Index: 50
[3]
  Selectivity Index: 92
Plasmodium falciparum [4]
  IC50: 210 nM
KB
  EC50: 10400 nM

## COc1ccc2cc1Oc1ccc(cc1)C[C@H]1c3cc(c(OC)cc3CCN1C)Oc1c(OC)c(OC)cc3c1[C@@H](C2)N(C)CC3
Plasmodium falciparum [1]
  IC50: 260 nM
[2]
  Selectivity Index: 120
[3]
  Selectivity Index: 40
Plasmodium falciparum [4]
  IC50: 88 nM
KB
  EC50: 10600 nM

## COc1ccc2cc1Oc1cc3c(cc1OC)CCN(C(C)=O)[C@H]3Cc1ccc(cc1)Oc1c3c(cc4c1[C@H](C2)N(C)CC4)OCO3
Plasmodium falciparum [1]
  IC50: 2320 nM
[2]
  Selectivity Index: 7
[3]
  Selectivity Index: 3.6
Plasmodium falciparum [4]
  IC50: 1200 nM
KB
  EC50: 8360 nM

## COc1ccc2cc1Oc1ccc(cc1)C[C@H]1c3cc(c(OC)cc3CCN1C)Oc1c(OC)c(OC)cc3c1[C@@H](C2)NCC3
Plasmodium falciparum [1]
  IC50: 106 nM
[3]
  Selectivity Index: 95

## COc1cc2c(cc1O)[C@H](Cc1ccc(Oc3cc(C[C@@H]4c5cc(OC)c(OC)cc5CCN4C)ccc3OC)cc1)N(C)CC2
Plasmodium falciparum [1]
  IC50: 213 nM
[2]
  Selectivity Index: >140
[3]
  Selectivity Index: >150
Plasmodium falciparum [4]
  IC50: 227 nM
KB
  EC50: > 32100 nM

## COc1ccc2cc1Oc1ccc(cc1)C[C@H]1c3c(cc(OC)c4c3Oc3cc5c(cc3O4)CCN=C5C2)CCN1C
Plasmodium falciparum [1]
  IC50: 554 nM
[2]
  Selectivity Index: 11
[3]
  Selectivity Index: 11
Plasmodium falciparum [4]
  IC50: 464 nM
KB
  EC50: 5000 nM

## COc1ccc2cc1Oc1cc3c(cc1OC)CCN(C)[C@@H]3Cc1ccc(cc1)Oc1c(O)c(OC)cc3c1[C@@H](C2)N(C)CC3
Plasmodium falciparum [1]
  IC50: 128 nM
[2]
  Selectivity Index: 20
[3]
  Selectivity Index: 60
Plasmodium falciparum [4]
  IC50: 387 nM
KB
  EC50: 7700 nM

## COc1ccc2cc1Oc1ccc(cc1)C[C@H]1c3c(cc(O)c(OC)c3Oc3cc4c(cc3OC)CCN(C)[C@@H]4C2)CCN1C
Plasmodium falciparum [1]
  IC50: 214 nM
[2]
  Selectivity Index: 21
[3]
  Selectivity Index: 49
Plasmodium falciparum [4]
  IC50: 510 nM
KB
  EC50: 10500 nM

## COc1cc2c3cc1Oc1c(O)c(OC)cc4c1[C@H](Cc1ccc(O)c(c1)Oc1ccc(cc1)C[C@H]3N(C)CC2)N(C)CC4
Plasmodium falciparum [1]
  IC50: 134 nM
[2]
  Selectivity Index: 29
[3]
  Selectivity Index: 130
Plasmodium falciparum [4]
  IC50: 609 nM
KB
  EC50: 17500 nM

## COc1cc2c3cc1Oc1c(O)c(OC)cc4c1[C@H](Cc1ccc(O)c(c1)Oc1ccc(cc1)C[C@@H]3N(C)CC2)N(C)CC4
Plasmodium falciparum [1]
  IC50: 232 nM
[2]
  Selectivity Index: 6
[3]
  Selectivity Index: 16
Plasmodium falciparum [4]
  IC50: 623 nM
KB
  EC50: 3700 nM

## COc1ccc2cc1Oc1ccc(cc1)C[C@H]1c3cc(c(OC)cc3CCN1C)Oc1c(O)c(OC)cc3c1[C@@H](C2)N(C)CC3
Plasmodium falciparum [1]
  IC50: 199 nM
[2]
  Selectivity Index: 28
[3]
  Selectivity Index: 54
Plasmodium falciparum [4]
  IC50: 378 nM
KB
  EC50: 10700 nM

## COc1ccc2cc1Oc1ccc(cc1)C[C@@H]1c3c(cc(OC)c(O)c3Oc3cc4c(cc3OC)CCN[C@@H]4C2)CCN1C
Plasmodium falciparum [1]
  IC50: 106 nM
[2]
  Selectivity Index: 26
[3]
  Selectivity Index: 92
Plasmodium falciparum [4]
  IC50: 375 nM
KB
  EC50: 9800 nM

## COc1ccc2cc1Oc1ccc(cc1)C[C@@H]1c3c(cc(OC)c(O)c3Oc3cc4c(cc3OC)CCN(C)[C@@H]4C2)CCN1C
Plasmodium falciparum [1]
  IC50: 64 nM
[2]
  Selectivity Index: 21
[3]
  Selectivity Index: 64
Plasmodium falciparum [4]
  IC50: 192 nM
KB
  EC50: 4110 nM

## COc1ccc(C[C@H]2c3cc(Oc4cc(OC)c(OC)cc4C[C@H]4c5cc(O)c(OC)cc5CCN4C)c(OC)cc3CCN2C)cc1O
Plasmodium falciparum [1]
  IC50: 61 nM
[2]
  Selectivity Index: >180
[3]
  Selectivity Index: >490
Plasmodium falciparum [4]
  IC50: 164 nM
KB
  EC50: > 29900 nM

## COc1cc2c3cc1Oc1c(O)c(OC)cc4c1[C@@H](Cc1ccc(cc1)Oc1cc(ccc1O)C[C@H]3N(C)CC2)N(C)CC4
Plasmodium falciparum [1]
  IC50: 29 nM
[2]
  Selectivity Index: 82
[3]
  Selectivity Index: 300
Plasmodium falciparum [4]
  IC50: 105 nM
KB
  EC50: 8600 nM

## COc1ccc2cc1Oc1ccc(cc1)C[C@H]1c3c(cc(O)c4c3Oc3cc5c(cc3O4)CCN(C)[C@H]5C2)CCN1C
Plasmodium falciparum [1]
  IC50: 30 nM
[2]
  Selectivity Index: 54
[3]
  Selectivity Index: 200
KB
  EC50: 6000 nM

## COc1ccc2cc1Oc1ccc(cc1)C[C@H]1c3c(cc4c(c3Oc3cc5c(cc3OC)CCN[C@@H]5C2)OCO4)CCN1C
Plasmodium falciparum [1]
  IC50: 79 nM
[2]
  Selectivity Index: 30
[3]
  Selectivity Index: 84
Plasmodium falciparum [4]
  IC50: 219 nM
KB
  EC50: 6600 nM

## COc1ccc2cc1Oc1ccc(cc1)C[C@H]1c3c(cc(OC)c(OC)c3Oc3cc4c(cc3OC)CCN[C@@H]4C2)CCN1C
Plasmodium falciparum [1]
  IC50: 75 nM
[2]
  Selectivity Index: 64
[3]
  Selectivity Index: 130
Plasmodium falciparum [4]
  IC50: 154 nM
KB
  EC50: 9900 nM

## COc1ccc2cc1Oc1cc3c(cc1OC)CCN[C@H]3Cc1ccc(cc1)Oc1c3c(cc4c1[C@@H](C2)N(C)CC4)OCO3
Plasmodium falciparum [1]
  IC50: 1270 nM
[2]
  Selectivity Index: 13.3
[3]
  Selectivity Index: 7.5
Plasmodium falciparum [4]
  IC50: 662 nM
KB
  EC50: 8800 nM

## COc1ccc2cc1Oc1ccc(cc1)C[C@H]1c3c(cc(OC)c(O)c3Oc3cc4c(cc3OC)CCN(C)[C@H]4C2)CCN1C
Plasmodium falciparum [1]
  IC50: 48 nM
[2]
  Selectivity Index: 54
[3]
  Selectivity Index: 76
Plasmodium falciparum [4]
  IC50: 67 nM
KB
  EC50: 3620 nM

## COc1ccc2cc1Oc1ccc(cc1)C[C@H]1c3c(cc(OC)c(OC)c3Oc3c4c(cc(OC)c3OC)[C@H](C2)N(C)CC4)CCN1C
Plasmodium falciparum [1]
  IC50: 224 nM
[2]
  Selectivity Index: 76.4
[3]
  Selectivity Index: 37.7
Plasmodium falciparum [4]
  IC50: 110 nM
KB
  EC50: 8400 nM

## COc1ccc2cc1Oc1ccc(cc1)C[C@@H]1NCCc3cc(OC)c(cc31)Oc1c(O)c(OC)cc3c1[C@@H](C2)N(C)CC3
Plasmodium falciparum [1]
  IC50: 118 nM
[2]
  Selectivity Index: 12
[3]
  Selectivity Index: 23
Plasmodium falciparum [4]
  IC50: 218 nM
KB
  EC50: 2700 nM

## COc1cc2c3cc1Oc1c(O)c(OC)cc4c1[C@H](Cc1ccc(cc1)Oc1cc(ccc1O)C[C@H]3N(C)CC2)N(C)CC4
Plasmodium falciparum [1]
  IC50: 446 nM
[2]
  Selectivity Index: 11
[3]
  Selectivity Index: 33
Plasmodium falciparum [4]
  IC50: 1400 nM
KB
  EC50: 14800 nM

## COc1ccc2cc1Oc1cc3c(cc1OC)CCN(C(C)=O)[C@H]3Cc1ccc(cc1)Oc1c3c(cc4c1[C@@H](C2)N(C)CC4)OCO3
Plasmodium falciparum [1]
  IC50: 1910 nM
[2]
  Selectivity Index: 13
Plasmodium falciparum [4]
  IC50: 1050 nM
KB
  EC50: 13600 nM

## COc1ccc2cc1Oc1ccc(cc1)C[C@@H]1c3cc(c(OC)cc3CCN1C)Oc1c(O)c(OC)cc3c1[C@@H](C2)N(C)CC3
Plasmodium falciparum [1]
  IC50: 86 nM
[2]
  Selectivity Index: 61
[3]
  Selectivity Index: 186
Plasmodium falciparum [4]
  IC50: 263 nM
KB
  EC50: 16100 nM

## COc1cc2c3cc1Oc1c(OC)c(OC)cc4c1[C@H](Cc1ccc(cc1)Oc1cc(ccc1O)C[C@@H]3N(C)CC2)N(C)CC4
Plasmodium falciparum [1]
  IC50: 42 nM
[2]
  Selectivity Index: 220
[3]
  Selectivity Index: 350
Plasmodium falciparum [4]
  IC50: 67 nM
KB
  EC50: 15000 nM

## COc1cc2c3cc1Oc1c(OC)c(OC)cc4c1[C@@H](Cc1ccc(O)c(c1)Oc1ccc(cc1)C[C@@H]3N(C)CC2)NCC4
Plasmodium falciparum [1]
  IC50: 47 nM
[2]
  Selectivity Index: 36
[3]
  Selectivity Index: 149
Plasmodium falciparum [4]
  IC50: 193 nM
KB
  EC50: 7100 nM

## COc1cc2c3cc1Oc1cc(ccc1O)C[C@@H]1c4c(cc5c(c4Oc4ccc(cc4)C[C@@H]3N(C(C)=O)CC2)OCO5)CCN1C
Plasmodium falciparum [1]
  IC50: 6890 nM
[2]
  Selectivity Index: 2.2
[3]
  Selectivity Index: 1.3
Plasmodium falciparum [4]
  IC50: 4030 nM
KB
  EC50: 8870 nM

## COc1ccc2cc1Oc1ccc(cc1)C[C@H]1c3cc(c(OC)cc3CC[N+]1(C)[O-])Oc1c(OC)c(OC)cc3c1[C@H](C2)N(C)CC3 (some centres undefined)
Plasmodium falciparum [1]
  IC50: 1980 nM
[2]
  Selectivity Index: >34
[3]
  Selectivity Index: >16
Plasmodium falciparum [4]
  IC50: 948 nM
KB
  EC50: > 31300 nM

## CCN(CC)CCCC(C)Nc1ccnc2cc(Cl)ccc12 (centres undefined) [CHLOROQUINE]
KB
  EC50: 33700 nM

## COc1cc2c3c4c1Oc1cc5c(cc1O4)[C@H](Cc1ccc(O)c(c1)Oc1ccc(cc1)C[C@@H]3N(C)CC2)N(C)CC5 [COCSULINE]
Plasmodium falciparum [1]
  IC50: 87 nM
[3]
  Selectivity Index: 110
Plasmodium falciparum [4]
  IC50: 502 nM
KB
  EC50: 10000 nM

## OC(c1cc(C(F)(F)F)nc2c(C(F)(F)F)cccc12)C1CCCCN1 (centres undefined) [MEFLOQUINE]
[2]
  Selectivity Index: 1080
[3]
  Selectivity Index: 465
Plasmodium falciparum [4]
  IC50: 7.78 nM
KB
  EC50: 8430 nM

Reference: ChEMBL document CHEMBL1157985, “Antiplasmodial and cytotoxic activity of natural bisbenzylisoquinoline alkaloids” (J Nat Prod, 1999)
